ChEMBL document CHEMBL4266005, “Discovery of a Biologically Active Bromodomain Inhibitor by Target-Directed Dynamic Combinatorial Chemistry” (ACS Med Chem Lett, 2018)
Active and inactive are the calls of the source. The rule behind the calls is not given here.

Key:
Trypanosoma cruzi [1] = experiment: Binding affinity to recombinant Trypanosoma cruzi His/haemaglutinin-tagged BDF3 expressed in Escherichia coli BL21 assessed as compound amplification factor at 75 uM by LC-MS based dynamic combinatorial chemistry analysis
In short: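 A dynamic acylhydrazone library was built from six aldehydes and four acylhydrazides (75 μM each) in 100 mM ammonium acetate, pH 6.5, with 3.75 mM aniline. It reached constant composition by about 10 h and was run with or without 100 μM recombinant TcBDF3. Amplification factor is the LC–MS peak area with template divided by the area without template.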

Trypanosoma cruzi [2] = experiment: Antitrypanosomal activity against Trypanosoma cruzi Dm28c epimastigotes infected in African green monkey Vero cells after 72 hrs by CPRG/Nonidet reagent based beta-galactosidase reporter gene assay; type: functional, organism-based
In short: (§1)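 β-Galactosidase-expressing parasites were exposed to 0–200 μM of compound. Growth inhibition was read from β-galactosidase activity, and IC50 was obtained by nonlinear regression of activity against concentration.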

Trypanosoma cruzi [3] = experiment: Antitrypanosomal activity against Trypanosoma cruzi Dm28c trypomastigotes infected in African green monkey Vero cells after 24 hrs by CPRG/Nonidet reagent based beta-galactosidase reporter gene assay; type: functional, organism-based; in short: as §1
Trypanosoma cruzi [4] = experiment: Antitrypanosomal activity against Trypanosoma cruzi Dm28c amastigotes infected in African green monkey Vero cells after 48 hrs by CPRG/Nonidet reagent based beta-galactosidase reporter gene assay; type: functional, organism-based; in short: as §1
Vero = experiment: Cytotoxicity against African green monkey Vero cells after 72 hrs by MTT assay; type: cell-based; conditions: Chlorocebus sabaeus
[5] = Selectivity index, ratio of IC50 for African green monkey Vero cells to IC50 for Trypanosoma cruzi Dm28c epimastigotes infected in African green monkey Vero cells; type: toxicity; conditions: read-out: Ratio IC50
In short: (§2)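 Selectivity index is the Vero cell toxicity IC50 divided by the IC50 against the relevant extracellular or intracellular parasite form.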

[6] = Selectivity index, ratio of IC50 for African green monkey Vero cells to IC50 for Trypanosoma cruzi Dm28c trypomastigotes infected in African green monkey Vero cells; type: toxicity; conditions: read-out: Ratio IC50; in short: as §2
[7] = Selectivity index, ratio of IC50 for African green monkey Vero cells to IC50 for Trypanosoma cruzi Dm28c amastigotes infected in African green monkey Vero cells; type: toxicity; conditions: read-out: Ratio IC50; in short: as §2
Trypanosoma cruzi [8] = experiment: (§3) Binding affinity to recombinant Trypanosoma cruzi His/haemaglutinin-tagged BDF3 expressed in Escherichia coli BL21 by fluorescence spectra analysis
In short: (§4)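 Intrinsic tryptophan (W117) fluorescence spectra were recorded for 10 μM recombinant TcBDF3 in 100 mM ammonium acetate, pH 6.5, alone and with increasing ligand; building blocks were tested at 100 μM. Quenching was analyzed by Stern–Volmer, modified Stern–Volmer and double-logarithmic plots, and Kd came from the double-logarithmic plot.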

Trypanosoma cruzi [9] = experiment: Binding affinity to recombinant Trypanosoma cruzi His/haemaglutinin-tagged BDF3 expressed in Escherichia coli BL21 assessed as change in melting temperature by SYPRO orange based thermal shift assay
Trypanosoma cruzi [10] = experiment: Antitrypanosomal activity against Trypanosoma cruzi Dm28c […] infected in African green monkey Vero cells at 25 uM after 48 hrs by CPRG/Nonidet reagent based beta-galactosidase reporter gene assay; type: functional, organism-based
[11] = as §3; in short: as §4
Trypanosoma cruzi [12] = experiment: Binding affinity to recombinant Trypanosoma cruzi His/haemaglutinin-tagged BDF3 Y123A/L130A double mutant expressed in Escherichia coli BL21 by fluorescence spectra analysis
In short: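 Intrinsic tryptophan fluorescence of 10 μM recombinant protein in 100 mM ammonium acetate, pH 6.5, measured with and without the hydrazone dynamic library. Maximum emission was normalized and compared.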

Trypanosoma cruzi [13] = experiment: Binding affinity to recombinant Trypanosoma cruzi His/haemaglutinin-tagged BDF3 Y123A/L130A double mutant expressed in Escherichia coli BL21 by LC-MS based dynamic combinatorial chemistry analysis
In short: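 Dynamic library of six aldehydes and four acylhydrazides (75 μM each) in 100 mM ammonium acetate, pH 6.5, with 3.75 mM aniline, equilibrated about 10 h, with and without 100 μM recombinant protein. Read-out: LC–MS peak areas. Amplification factor = peak area in templated library ÷ peak area in untemplated library.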

Trypanosoma cruzi [14] = experiment: Binding affinity to recombinant Trypanosoma cruzi His/haemaglutinin-tagged BDF3 expressed in Escherichia coli BL21 assessed as change in melting temperature at 10 uM by SYPRO orange based thermal shift assay
Trypanosoma cruzi [15] = experiment: Binding affinity to recombinant Trypanosoma cruzi His/haemaglutinin-tagged BDF3 Y123A/L130A double mutant expressed in Escherichia coli BL21 assessed as change in melting temperature at 10 uM by SYPRO orange based thermal shift assay
Trypanosoma cruzi [16] = experiment: Binding affinity to recombinant Trypanosoma cruzi His/haemaglutinin-tagged BDF3 expressed in Escherichia coli BL21 at 100 uM by fluorescence spectra analysis; in short: as §4

Structure (SMILES) | fold change (FC) (Trypanosoma cruzi [1]) | also measured
COc1cc(/C=N/NC(=O)c2ccco2)cc(OC)c1OC | < 1 | –
CC1CS(=O)(=O)CCN1/N=C/c1ccc([N+](=O)[O-])o1 (stereo not drawn) [NIFURTIMOX] | – | IC50 (Trypanosoma cruzi [2]): 8 µM; IC50 (Trypanosoma cruzi [3]): 7 µM; IC50 (Trypanosoma cruzi [4]): 3 µM; IC50 (Vero): 115 µM; selectivity ratio [5]: 14; selectivity ratio [6]: 16; selectivity ratio [7]: 38
O=C(Cn1ccnc1[N+](=O)[O-])NCc1ccccc1 [BENZNIDAZOLE] | – | IC50 (Trypanosoma cruzi [2]): 18.2 µM; IC50 (Trypanosoma cruzi [3]): 27.1 µM; IC50 (Trypanosoma cruzi [4]): 3.92 µM; IC50 (Vero): 30.2 µM
O=C(N/N=C/c1ccc(CO)o1)c1ccco1 | < 1 | –
COc1cc(/C=N/NC(=O)c2ccccc2)cc(OC)c1OC | < 1 | –
O=C(N/N=C/[C@H](O)[C@H](O)[C@H](O)[C@@H](O)CO)c1ccncc1 | 1.5 to 2 | –
COc1cc(/C=N/NC(=O)c2cccs2)ccc1O | 2.4 | Kd [11]: 1.7 µM; Activity (Trypanosoma cruzi [12]): inactive; Activity (Trypanosoma cruzi [13]): inactive; ΔTm (Trypanosoma cruzi [14]): 3.43 °C; ΔTm (Trypanosoma cruzi [15]): 0.4 °C; IC50 (Trypanosoma cruzi [2]): 23 µM; IC50 (Trypanosoma cruzi [3]): 17.8 µM; IC50 (Trypanosoma cruzi [4]): 13.1 µM; IC50 (Vero): > 200 µM; selectivity ratio [5]: > 9; selectivity ratio [6]: > 11; selectivity ratio [7]: > 15
COc1cc(C=O)ccc1O | – | Activity (Trypanosoma cruzi [16]): inactive
NNC(=O)c1cccs1 | – | Activity (Trypanosoma cruzi [16]): inactive
COc1cc(/C=N/NC(=O)c2ccncc2)cc(OC)c1OC | < 1 | –
O=C(N/N=C/[C@H](O)[C@H](O)[C@H](O)[C@@H](O)CO)c1ccco1 | < 1 | –
COc1cc(/C=N/NC(=O)c2ccncc2)ccc1O | < 1 | –
O=C(N/N=C/c1ccc(CO)o1)c1ccncc1 | < 1 | –
COc1cc(/C=N/NC(=O)c2ccco2)ccc1O | 1.5 to 2 | –
O=C(N/N=C/[C@H](O)[C@H](O)[C@H](O)[C@@H](O)CO)c1ccccc1 | 1.5 to 2 | –

Continued, in another order:

fold change (FC) (Trypanosoma cruzi [1]) | Structure (SMILES) | also measured
< 1 | O=C(N/N=C/c1ccc(CO)o1)c1cccs1 | –
< 1 | O=C(O)c1ccc(/C=N/NC(=O)c2ccccc2)cc1 | –
< 1 | O=C(N/N=C/[C@H](O)[C@H](O)[C@H](O)[C@@H](O)CO)c1cccs1 | –
< 1 | O=C(N/N=C/CCC/C=N/NC(=O)c1ccncc1)c1ccccc1 | –
< 1 | O=C(N/N=C/c1ccc(CO)o1)c1ccccc1 | –
1.2 | COc1cc(/C=N/NC(=O)c2cccs2)cc(OC)c1OC | Activity (Trypanosoma cruzi [8]): Active; Activity (Trypanosoma cruzi [9]): Active; Activity (Trypanosoma cruzi [10]): Active
< 1 | O=C(N/N=C/CCC/C=N/NC(=O)c1ccco1)c1ccccc1 | –
< 1 | O=C(N/N=C/CCC/C=N/NC(=O)c1ccccc1)c1ccccc1 | –
< 1 | O=C(O)c1ccc(/C=N/NC(=O)c2ccco2)cc1 | –
1.5 to 2 | COc1cc(/C=N/NC(=O)c2ccccc2)ccc1O | –
< 1 | O=C(N/N=C/CCC/C=N/NC(=O)c1ccco1)c1ccncc1 | –
< 1 | O=C(N/N=C/CCC/C=N/NC(=O)c1ccncc1)c1ccncc1 | –
< 1 | O=C(O)c1ccc(/C=N/NC(=O)c2ccncc2)cc1 | –
< 1 | O=C(O)c1ccc(/C=N/NC(=O)c2cccs2)cc1 | –
< 1 | O=C(N/N=C/CCC/C=N/NC(=O)c1cccs1)c1ccncc1 | –
< 1 | O=C(N/N=C/CCC/C=N/NC(=O)c1ccco1)c1ccco1 | –
< 1 | O=C(N/N=C/CCC/C=N/NC(=O)c1cccs1)c1ccccc1 | –
1.5 to 2 | O=C(N/N=C/CCC/C=N/NC(=O)c1cccs1)c1cccs1 | –
< 1 | O=C(N/N=C/CCC/C=N/NC(=O)c1cccs1)c1ccco1 | –
